The RNAGym collection of RNA variant scans (doi:10.1101/gad.245936.114)
This sample holds only a part of the variants without activity.

B1: tRNA (parent)
chain: CUCUCGGUAGCCAAGUUGGUUUAAGGCGCAAGACUUUAAUUUAUCACUACGAAAUCUUGAGAUCGGGCGUUCGACUCGCCCCCGGGAGAUUUUUUCCUCGAGCAA

Variants of: B1
Assay: nonsense suppression (GFP-seq) (ratio to wild type); higher = more function; SUP4oc tRNA, yeast GFP reporter sort-seq
How it was run: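 To measure nonsense suppression, tRNA variants from a library carrying ~3% random mutations were integrated into the yeast genome alongside RFP and a GFP ochre reporter under galactose control. Growth took place in raffinose/galactose medium supplemented with 80 mg/L adenine, followed by sorting into GFP/RFP bins and Illumina sequencing of each bin (phred ≥30). For each variant with ≥100 reads and ≥30 cells, the bin median GFP/RFP values were weighted by its estimated cell share per bin and referenced to the unmutated parent tRNA.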

Row | Variant | nonsense suppression
1 | CUCUCGGUAGCCAAGUUGGCUUAAGGCGCAAGACUUUAAUUUAUCACUACGAAAUCUUGAGAUCGGGCGUUGGACUCGCCCCCGGGAGAUUUUUUCCUCGAGCAA [U20C C72G] | 0.063
2 | CUCUCGGUAGCCAAGUUGGUUUGAGGCGCAAGACUUUAAUUUAUCACUACGAAAUCUUGAGAUCGGGCGUUCGACUCGCCCCCGUGAGAUUUUUUCCUCGAGCAA [A23G G85U] | 0.0779
3 | CUGUCGGUAGCCAAGUUGGUUUAAGGCGCAAGACUUUAAUUUAUCACUACGAAAUGUUGAGAUCGGGCGUUCGACUCGCCCCCGGGAGAUUUUUUCCUCGAGCAA [C3G C56G] | ≤ 0.026
4 | CUCUCGGUAGCCAAGCUGGUCUAAGGCGCAAGACUUUAAUUUAUCACUACGAAAUCUUGAGAUCGGGCGUUCGACUCGCCCCCGGGAGAUUUUUUCCUCGAGCAA [U16C U21C] | 1.03
5 | CUCUCGGUAGCCAAGUUGGUUUAAGGCGCAAGACUUUAAUUUAUCACUACGAAAUCUUGAAAUCGGGCGUUCGACUCGCCCCCGGGAGAUUUUUUCCUCGAGCAA [G61A] | 0.853
6 | CUCCCGGUAGCCAAGUUGGUUUAAGGCGCAAGACUUUAAUUUAUCACUACGAAAUCAUGAGAUCGGGCGUUCGACUCGCCCCCGGGAGAUUUUUUCCUCGAGCAA [U4C U57A] | 0.609
7 | CUCUCGGUUGCCAAGUUGCUUUAAGGCGCAAGACUUUAAUUUAUCACUACGAAAUCUUGAGAUCCGGCGUUCGCCUCGCCCCCGGGAGAUUUUUUCCUCGAGCAA [A9U G19C G65C A74C] | ≤ 0.026
8 | CUCUCGGUAGCCAAGUUGGUUUAAGGCGGAAGACUUUAAUUUAUCACUACGAAAACUUGAGAUCGGGCGUUCGACUCGCCCCCGGGAGAUUUUUUCCUCGAGCAA [C29G U55A] | ≤ 0.026
9 | CUCUCGGUAGCUAAGUUGGUUUAAGGCGCAAGACUUUAAUUUAUCACUACGAAAUGUUGAGAUCGGGCGUUCGACUCGCCCCCGGGAGAUUUUUUCCUCGAGCAA [C12U C56G] | ≤ 0.026
10 | CUCUCGGUAGCCAAGUUGGUUUGAGGCGCAAGACUUUAAUUUAUCACUACGAAAGCUUGAGAUCGGGCGUUCGACUCGCCCCCGGGAGAUUUUUUCCUCGAGCAA [A23G U55G] | ≤ 0.026
11 | CUCUCGGUAGCCAAGUUGGUUUAAGGUGCAAGACUUUAAUUUAUCACUACGAAUUCUUGAGAUCGGGCGUUCGACUCGCCCCCGGGAGAUUUUUUCCUCGAGCAA [C27U A54U] | 0.104
12 | CUCUCUGUAGCCAAGUGGGUUUAAGGCGCAAGACUUUAAUUUAUCACUACGAAAUCUUGAGAUCGGGCGUUCGACUCGCCCCAGGGAGAUUUUUUCCUCGAGCAA [G6U U17G C83A] | 1.15
13 | CUCUCGGUAGCCAUGUUGGUUUAAUGCGCCAGACUUUAAUUUAUCACUACGAAAUCUUGAGAUCCGGCGUUCGACUCGCCCCCGGGAGAUUUUUUCCUCGAGCAA [A14U G25U A30C G65C] | ≤ 0.026
14 | CUCUCGGUAGCCAAGUUGGUUUAAGGCGCUAGACUUUAAUUUAUCACUACGAAAUCUUGAGAUCGGGCGUUCGACUGGCCCCCGGGAGAUUUUUUCCUCGAGCAA [A30U C77G] | 0.0332
15 | CUCUCGGUAGCCAAGUUGGUUUAAGGCGCAAGACUUUAAUUUAUCACUACGAAAUCUUGAGAUCGGGCGUUCGACUCACCCACGGGAGAUUUUUUCCUCGAGCAA [G78A C82A] | 0.0338
16 | CUCUCGGUAGCCAAGUUGGUUUUAGGCGCAAGACUUUAAUUUAUCACUACGAAAUGUUGAGAUCGGGCGCUCGACUCGCCCCCGGGAGAUUUUUUCCUCGAGCAA [A23U C56G U70C] | ≤ 0.026
17 | CUCUCGGUAGCCAAGUUGGUUUAAGGCGCAAGACUUUAAUUUAUCACUACGAAAUCUUGAGAUCGGGCGUUCGAAUCGCCCACGGGAGAUUUUUUCCUCGAGCAA [C75A C82A] | 0.217
18 | CUCUCGGUAGCCAAGUCGGUUUAAGGCGCAAGACUUUAAUUUAUCACUACGAAAUCUUGAGAUCGGGCGUUGGACUCGCCCCCGGGAGAUUUUUUCCUCGAGCAA [U17C C72G] | ≤ 0.026
19 | CUCUCGGUAGCCAAGUUGGUCUAAGGCGCAAGACUUUAAUUUAUCACUACGAAAUCCUGAGAUCGGGCGUUCGACUCGCUCCCGAGAGAUUUUUUCCUCGAGCAA [U21C U57C C80U G85A] | ≤ 0.026
20 | CUCUCGGUAGCCAAGUUGGUUUAAGGCGCAGGACUUUAAUUUAUCACUACGAAAUCUUGAGAUCGGCCGUUCGACUCGCCCCCGAGAGAUUUUUUCCUCGAGCAA [A31G G67C G85A] | ≤ 0.026
21 | CUCUCGGUAGCCUAGUUGGUAUAAGGCGCAAGACCUUAAUUUAUCACUACGAAAUCUUGAGAUCGGGCGUUCGACUCGCCCCCUGGAGAUUUUUUCCUCGAGCAA [A13U U21A U35C G84U] | ≤ 0.026
22 | CUCUCGAUAGCCAAGUUGGUUUAAGGCUCAAGAAUUUAAUUUAUCACUACGAAAUCUUGAGAUCGGGCGUUCGACUCGCCCCCGGGAGAUUUUUUCCUCGAGCAA [G7A G28U C34A] | ≤ 0.026
23 | CUCUCGGUAGCCAAGUUGGUUUAAGGCGCAUGACUUUAAUUUAUCACUACGAAAUCUUGAGAUCGGGCGUUCCACUCGCCGCCGGGAGAUUUUUUCCUCGAGCAA [A31U G73C C81G] | ≤ 0.026
24 | CUCUCGGUAGCCAAGUUGGUUUAAGGCGCAACACUUUAAUUUAUCACUACGAAAUCUUGAGAUCGGGCGUUCGACACGCCCCCGGGAGAUUUUUUCCUCGAGCAA [G32C U76A] | ≤ 0.026
25 | CUCACGGUAGCCAAGUUGUUUUAAGGCGCAAGACUUUAAUUUAUCACUACGAAAUCUUGAGAUCGGGCGUUCGACUCGCCCCCGGGAGAUUUUUUCCUCGAGCAA [U4A G19U] | ≤ 0.026
26 | CUCUCGGUAGCCAAGUUGGUUGAAGGCGCAAGACUUUAAUUUAUCACUACGAAAUCUUGAGAUCGGGCGUUCGACUCGCCCCCGGGAGAUUUUUUCCUCGAGCAA [U22G] | 0.989
27 | CUCUCGAUAGCCAAGUUGGUUUAAGUCGCAAGACUUUAAUUUAUCACUACGAAAUCUUGAGAUCGGGCGUUCGACUCGCCCCCGGGAGAUUUUUUCCUCGAGCAA [G7A G26U] | ≤ 0.026
